From PubChem BioAssay
Activity calls are given as the source filed them.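 Rule for the calls, unless noted: active = GFP response above 150% of the DMSO level; inconclusive = fewer than 70 events counted for a yeast strain; inactive = the rest.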

Tests used:
[1] = RPL19A-GFP modulators, yeast TOR pathway, confirmation, cell-based, S. cerevisiae, flow cytometry, cherry picks, mother/daughter gates (AID 2270;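 active = GFP response below 50% of the DMSO control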); conditions: S. cerevisiae RPL19A-GFP strain, 3 h, at 10 µM, stronger effect = lower value, 100 = same GFP as DMSO wells
[2] = LAP4-GFP expression modulators in yeast, confirmation, cell-based, cherry picks, flow cytometry, mother/daughter gates (AID 2271;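 active = GFP response above 150% of the DMSO control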;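 note: ratio of sample to DMSO plate mean so 100% equals DMSO level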); conditions: S. cerevisiae LAP4-GFP strain, 3 h, at 10 µM, stronger effect = higher value, 100 means same as DMSO control
Outline: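 Measured by: GFP by flow cytometry. Test system: GFP-fusion yeast strain. Input: yeast cells seeded at OD600 of 0.2. Timing: 30 °C, 3 h compound incubation, rotating. Buffer or medium: synthetic complete medium for yeast. Benchmarks: DMSO-only negative wells, rapamycin 400 ng/mL positive wells. Compound: 10 µM single dose.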

[3] = modulators of MEP2-GFP levels in yeast, confirmation, S. cerevisiae, flow cytometry GFP, cherry picks (AID 2272;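 active = GFP response above 150% of the DMSO control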;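 note: ratio of well signal to plate DMSO mean so 100% equals DMSO level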); conditions: S. cerevisiae MEP2-GFP strain, 3 h, at 10 µM, stronger effect = higher value
[4] = AGP1-GFP expression modulators, hit retest, confirmation, cell-based, flow cytometry, S. cerevisiae, cherry picks (AID 2273);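 note: median GFP channel fluorescence over the whole cell population gate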; conditions: S. cerevisiae AGP1-GFP strain, 3 h, at 10 µM
[5] = modulators of CIT2-GFP expression in yeast, confirmation, S. cerevisiae, GFP fusion, cherry picks, mother/daughter gates (AID 2274); conditions: S. cerevisiae CIT2-GFP strain, flow cytometry, 3 h, at 10 µM, stronger effect = higher value
[6] = measured here: daughter cell gate
[7] = measured here: mother cell gate
[8] = measured here: daughter cell gate response
[9] = measured here: mother cell gate response

| Compound | GFP response vs DMSO [1] | GFP response vs DMSO [1, 6] | GFP response vs DMSO [1, 7] | GFP response relative to DMSO [2] | GFP response relative to DMSO [2, 8] | GFP response relative to DMSO [2, 9] | GFP response vs DMSO [3] | GFP response, % of DMSO [4] | GFP response, % of DMSO [5] | GFP response, % of DMSO [5, 6] | GFP response, % of DMSO [5, 7] |
| --- | --- | --- | --- | --- | --- | --- | --- | --- | --- | --- | --- |
| Cn1ncc(S(=O)(=O)Cc2ccccc2)c(Cl)c1=O | 94.2% (inactive) | 90.6% | 87.7% | 316% (active) | 160% | 319% | 100% (inactive) | 79.1% (inactive) | 92.6% (inactive) | 101% | 84.3% |
| CC(C)Nc1nc(-c2ccccc2)nnc1-c1ccccc1 | 98.5% (inactive) | 98.4% | 97.7% | 107% (inactive) | 102% | 109% | 106% (inactive) | 96.1% (inactive) | 98.6% (inactive) | 97.6% | 98.2% |
| CCOC(=O)Cc1csc(NC(=O)c2sc3nc4cc(C)ccc4cc3c2N)n1 | 98.6% (inactive) | 100% | 89.8% | 104% (inactive) | 92% | 111% | 114% (inactive) | 104% (inactive) | 105% (inactive) | 102% | 104% |
| CCOC(=O)Cc1csc(NC(=O)CSc2nnc(-c3ccc(C)cc3)o2)n1 | 101% (inactive) | 98.8% | 101% | 103% (inactive) | 101% | 101% | 104% (inactive) | 104% (inactive) | 104% (inactive) | 98.3% | 105% |
| COc1ccccc1Oc1ccc(S(=O)(=O)N2CCCC2)cc1 | 102% (inactive) | 100% | 103% | 91.4% (inactive) | 91% | 95.2% | 95.7% (inactive) | 93.5% (inactive) | 93.9% (inactive) | 94.8% | 92.3% |
| O=C1C2C3C=CC(CO)(O3)C2C(=O)N1c1ccc(-c2ccccc2)cc1 (stereo not drawn) | 109% (inactive) | 103% | 94.9% | 334% (active) | 156% | 304% | 103% (inactive) | 97.8% (inactive) | 91.5% (inactive) | 97.4% | 82.1% |
| COc1ccc(CN2CCN(c3ncccn3)CC2)c(C)c1C | 96.2% (inactive) | 98.1% | 95.2% | 100% (inactive) | 101% | 100% | 99.3% (inactive) | 100% (inactive) | 100% (inactive) | 101% | 102% |
| COc1cccc(C(=O)Nc2ccc(C)cc2)c1 | 100% (inactive) | 99.9% | 100% | 101% (inactive) | 99.2% | 101% | 102% (inactive) | 91.2% (inactive) | 107% (inactive) | 106% | 106% |
| O=C(c1cccc2ccccc12)N1CCN(c2ccccc2F)CC1 | 97.8% (inactive) | 92.9% | 95.7% | 102% (inactive) | 99.1% | 102% | 101% (inactive) | 102% (inactive) | 94.4% (inactive) | 92% | 93.2% |
| C/C(=N\NC(=O)Cc1ccc([N+](=O)[O-])cc1)c1cccnc1 | 97.8% (inactive) | 99.3% | 97.7% | 98.2% (inactive) | 97.5% | 97.3% | 96.8% (inactive) | 98.4% (inactive) | 102% (inactive) | 103% | 102% |
| Cc1nc2ccccc2n2c(O)c(CC(=O)O)cc12 | 98.7% (inactive) | 98.5% | 99.3% | 103% (inactive) | 96.5% | 99.5% | 102% (inactive) | 98.9% (inactive) | 92.1% (inactive) | 96.4% | 85.1% |
| O=C(CN1CCCC1)Nc1cc(C(F)(F)F)cc(C(F)(F)F)c1 | 101% (inactive) | 110% | 100% | 98.9% (inactive) | 102% | 98.4% | 68.3% (inactive) | 102% (inactive) | 98.6% (inactive) | 99.3% | 97.1% |
| COc1ccc(NC(=O)C2C3C=CC(C3)C2C(=O)NCc2ccco2)c(OC)c1 (stereo not drawn) | 97.6% (inactive) | 94.4% | 93.3% | 100% (inactive) | 96% | 94.4% | 101% (inactive) | 103% (inactive) | 98.6% (inactive) | 95.8% | 96% |
